The test concerns daptomycin-non-susceptible VRE strain (clinical DRE isolate). Description: Minimum inhibitory concentration. It counts as cell-based, Enterococcus faecium. A digest of the protocol: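 Clinical daptomycin-non-susceptible VRE isolate from a bloodstream infection. Species identified by VITEK 2. […] Fosfomycin MIC by agar dilution and ceftaroline MIC by broth microdilution. Breakpoints per CLSI.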

≈ marks a conversion by molar mass, not a printed value. Bounds are passed on as bounds.

As usually defined, the MIC is the lowest concentration that inhibits growth of the organism.

Turning to `CN[C@H](CC(C)C)C(=O)N[C@H]1C(=O)N[C@@H](CC(N)=O)C(=O)N[C@H]2C(=O)N[C@H]3C(=O)N[C@H](C(=O)N[C@H](C(=O)O)c4cc(O)cc(O)c4-c4cc3ccc4O)[C@H](O)c3ccc(c(Cl)c3)Oc3cc2cc(c3O[C@@H]2O[C@H](CO)[C@@H](O)[C@H](O)[C@H]2O[C@H]2C[C@](C)(N)[C@H](O)[C@H](C)O2)Oc2ccc(cc2Cl)[C@H]1O` [vancomycin], the MIC (Sensititre GPN3F system, clinical DRE isolate) is above 128 µg/mL. Consider `CCCCCCCCCC(=O)N[C@@H](Cc1c[nH]c2ccccc12)C(=O)N[C@H](CC(N)=O)C(=O)N[C@@H](CC(=O)O)C(=O)N[C@@H]1C(=O)NCC(=O)N[C@@H](CCCN)C(=O)N[C@@H](CC(=O)O)C(=O)N[C@H](C)C(=O)N[C@@H](CC(=O)O)C(=O)NCC(=O)N[C@H](CO)C(=O)N[C@@H]([C@H](C)CC(=O)O)C(=O)N[C@@H](CC(=O)c2ccccc2N)C(=O)O[C@@H]1C` [Daptomycin, daptomycin], for which, under “broth microdilution, cation-adjusted Mueller-Hinton broth supplemented with 50 mg/mL calcium, clinical DRE isolate”, the MIC turned out to be 8 µg/mL (≈ 4.94 µM). Turning to `C[C@@H]1O[C@@H]1P(=O)(O)O` [Fosfomycin, fosfomycin], for the setting “Enterococcus, VRE”, the MIC amounted to 128 µg/mL (≈ 927 µM). In turn, `CCO/N=C(\C(=O)N[C@@H]1C(=O)N2C(C(=O)[O-])=C(Sc3nc(-c4cc[n+](C)cc4)cs3)CS[C@H]12)c1nsc(N)n1` [Ceftaroline, ceftaroline] gave an MIC (Enterococcus, VRE) above 8 µg/mL.

Values taken from paper PMC12744601 (Infection and Drug Resistance, 2025).
